Bioassay records deposited in PubChem by several laboratories.
hK5 inh: kallikrein 5 (human) inhibition. Q9Y337. recombinant hK5, fluorogenic AMC substrate cleavage. inhibition, % at 5 µM. hit rate 0.59% among 210,000. AID 873;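 active means inhibition of 40% or more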;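 further: 0% = enzyme controls without compound and 100% = no-enzyme blanks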
Target sequence (Q9Y337 67-293 limits assumed): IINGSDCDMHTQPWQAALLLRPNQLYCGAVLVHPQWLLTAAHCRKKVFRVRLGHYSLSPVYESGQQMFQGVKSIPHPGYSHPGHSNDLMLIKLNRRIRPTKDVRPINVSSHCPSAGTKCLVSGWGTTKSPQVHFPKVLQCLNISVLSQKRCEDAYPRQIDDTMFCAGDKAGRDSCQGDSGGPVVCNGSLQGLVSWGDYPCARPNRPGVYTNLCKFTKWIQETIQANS
FXIIa inh 1536: blocks human coagulation factor XIIa protease activity | purified FXIIa, Boc-QGR-AMC fluorogenic substrate, 2 h | inhibition, % at 5 µM | P00748 | hit rate 0.3% among 220,000; in the data active means inhibition above about 40%;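 further: 0% = enzyme with no compound and 100% = blank without enzyme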
Calb biofilm kill: mixtures killing C. albicans biofilm | C. albicans biofilm persisters + clotrimazole, fluorescence viability; primary screen in compound mixtures of four per well | inhibition, % at 7.6 µM | hit rate 0.02% among 120,000 | AID 1242;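 active means inhibition above 30.3% in the primary screen of four-compound pools, then above 30% when the compound was retested; inconclusive means passed the primary limit but could not be retested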;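 further: compounds exposed to preformed 24 h biofilms for 48 h; 0% = untreated biofilm control and 100% = clotrimazole plus chlorhexidine kill blank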
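System: C. albicans CAF4-2 wild-type biofilms; Medium: RPMI/MOPS medium, pH 7.0; Reagent: Clotrimazole, 50 µg/mL; Times: biofilm formation 24 h, compound exposure 48 h, 37 °C; Detection: 2-h Alamar Blue fluorescence, 535/590 nm excitation/emission; Evaluation: percent inhibition of biofilm viability.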
FXIa inh: factor XIa (human) inhibition | P03951 | purified FXIa, Boc-Glu-Ala-Arg-AMC fluorogenic substrate | inhibition, % at 5 µM | hit rate 0.14% among 220,000;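 active means inhibition of at least 40%; inactive means inhibition below 40%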;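 further: fluorescence of freed AMC excited at 355 nm; 0% = enzyme without compound and 100% = no enzyme blank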
thrombin 1536: inhibitors of human thrombin; alpha-thrombin, Boc-VPR-AMC fluorogenic substrate cleavage; inhibition, % at 5 µM; hit rate 0.26% among 220,000; AID 1046;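 active means inhibition at or above 40%; inactive means inhibition below 40%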;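 further: 0% = enzyme with no compound and 100% = wells without enzyme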
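signal = AMC fluorescence, 355/460 nm | material = human alpha-thrombin enzyme | control set = enzyme without compound as high, wells lacking enzyme as low | times = reaction at room temperature | read-out basis = percent inhibition scaled between no-compound controls and no-enzyme blanks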
Lipid droplet: hepatic lipid droplet formation modulation; AML12 mouse hepatocytes, oleate lipid droplets, BODIPY imaging; hit rate 0.4% among 240,000; inhibition, % at 6.5 µM; AID 1656;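 active means lipid droplet intensity inhibited by at least 50%, with more than 500 cells counted; inconclusive means wells with under 300 cells, treated as cytotoxic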
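Material – AML12 mouse liver cells · Also added – oleate loading, 100 µM · Compound dosing – 6.5 µM single-point dosing · Times – overnight treatment with compound plus oleate · Measured by – fluorescence imaging, 20x objective, two fields per well · Read-out – percent inhibition of filter-corrected integrated lipid droplet intensity per well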
* = called active by the depositor; ? = inconclusive; . = no result shown. Shown are actives, neighbours in structure and some others; about 1.1% of the full set was active somewhere.

SMILES	hK5 inh	FXIIa inh 1536	Calb biofilm kill	FXIa inh	thrombin 1536	Lipid droplet
Cc1cc(C)cc(C(=O)N[C@@H](C)C(=O)N2CCC3(CC2)NCCc2[nH]cnc23)c1	.	.	.	.	.	2
O=C(NCc1nnc(SCC(=O)N2CCCC2)o1)c1ccccc1	.	.	.	.	.	-2
COCCN(CCOC)C(=O)c1ccc(CSc2nc3ccccc3s2)cc1	.	.	.	.	.	-7
COC(c1ccccc1)c1nnc(CCC(=O)N(C)Cc2cccc(-n3cccn3)c2)o1 (stereo not drawn)	.	.	10	18	40*	-3
O=C(CC1CC2CCC1C2)Nc1nc(-c2ccccn2)cs1 (stereo not drawn)	87*	21	10	28	19	2
CC(=O)n1nc(-c2cccc(C)c2)nc1SCC(=O)Nc1ccccc1	-6	13	.	-1	77*	-12
CC(=O)N1c2ccccc2N2C(c3c(C)c(C)cc(C)c3C)=NON12	-4	6	4	0	47*	-1
CCC(C)c1ccc(S(=O)(=O)N2CCN3CCCC3C2)cc1 (stereo not drawn)	.	.	.	.	.	-7
O=C(CN1CCN(c2ccccn2)CC1)Nc1cccc(S(=O)(=O)N2CCCC2)c1	-5	2	-3	-1	4	-29
N#Cc1ccccc1NC(=O)CN(Cc1ccccc1)Cc1ccccc1	.	.	.	.	.	-10
Cc1cc(NC(=O)CSc2nc3ccccc3c(=O)n2-c2ccccc2)no1	43*	16	.	2	2	10
COCCNC(=O)C(c1ccc(F)cc1)N(C(=O)CCC(=O)Nc1ccccn1)c1cccc(C)c1 (stereo not drawn)	.	.	.	.	.	-1
CC(=O)c1ccc(O)c(CSC2=NCCS2)c1	34	26	5	27	67*	-1
Cc1ccc(NC2=NCC(=O)N2C2CCCC2)c(C)c1	112*	26	10	12	22	12
CCN1C(=O)c2ccccc2S(=O)c2ccc(C(=O)NCc3ccc(OC)cc3)cc21 (stereo not drawn)	.	.	.	.	.	21
CCCC(=O)N(Cc1cc(=O)[nH]c2ccccc12)c1cccc(C)c1	.	.	.	.	.	-31
CC(C)NC(=S)N1CCCN(c2ncccc2[N+](=O)[O-])CC1	.	.	.	.	.	7
Cc1sc2c(c1C)C(=O)NC(c1cccc(O)c1)N2 (stereo not drawn)	-16	16	.	40*	2	.
C/C(=N/Oc1nc(C)cc(C)n1)c1ccc(Br)cc1	41*	13	.	1	11	11
CCc1ccc(NC(=O)C2CCC(CNC(=O)[C@@H]3Cc4ccccc4CN3)CC2)cc1 (stereo partly drawn)	.	.	.	.	.	24
CC(=O)Nc1ccc(C(=O)Nc2ccc3c(c2)OCO3)cc1	41*	31	.	8	20	.
Cc1c(O)ccc2c(CC(=O)N[C@@H](Cc3c[nH]c4ccccc34)C(=O)O)cc(=O)oc12	.	.	.	.	.	-4
COc1cccc(CN2CC(C(=O)N(C)C3CCOCC3)CCC2=O)c1 (stereo not drawn)	.	.	.	.	.	-1
Cc1nnc(NC(=O)CSc2ncc(-c3ccccc3)[nH]2)s1	-2	3	13	-4	-7	-3
CC(=O)N1c2ccc(S(=O)(=O)N(C)CC(=O)NC3CCCCC3C)cc2CC1C (stereo not drawn)	.	.	.	.	.	-64
SMILES	hK5 inh	FXIIa inh 1536	Calb biofilm kill	FXIa inh	thrombin 1536	Lipid droplet
CCOCC(=O)Nc1nc2ccc(C)cc2s1	-26	-4	.	-4	-5	-7
O=C(Cn1cc(S(=O)(=O)Cc2cccc([N+](=O)[O-])c2)c2ccccc21)N1CCOCC1	.	.	.	.	.	-1
CC1CCc2nc3ccccc3c(C(=O)OCC(=O)N3CCc4ccccc43)c2C1 (stereo not drawn)	-10	6	11	7	-3	-2
COc1cc(C2C3C(=O)N(Cc4ccccc4)C(=O)C3ON2c2ccccc2)cc(OC)c1OC (stereo not drawn)	-10	11	.	-2	5	.
CCOC(=O)c1c(-c2ccc(C)cc2)csc1NC(=O)CCN1CCOCC1	23	11	6	6	42*	0
CC(=O)N1CCC2(CC1)NC(=O)N(c1ccccc1)N2	-3	5	25	-4	-8	-2
Cc1cc(NC(=O)COC(=O)C2CCN(S(=O)(=O)c3c(Cl)cccc3Cl)CC2)no1	15	43*	.	19	-1	8
O=c1[nH]nc(Cc2ccc(Cl)cc2)c2ccccc12	54*	5	11	0	21	-6
CCCCOc1ccc(CSCCN=C(N)N)cc1	8	6	31*	1	0	0
COc1cc(N2CCCC2)c(OC)cc1/C=C(/C#N)c1ccc(Br)cc1	50*	5	.	8	10	2
COc1ccccc1NC(=O)c1sc2ncn(Cc3ccc(C)cc3)c(=O)c2c1C	30	17	.	29	99*	6
CCCC(=O)n1nc(-c2ccc(Cl)cc2)nc1SC	-4	14	.	0	52*	-11
O=C1CN(CC(=O)N2CCOCC2)c2ccccc2O1	42*	24	.	14	11	.
O=C(c1cc2cc(F)ccc2[nH]1)N1CCCC(Nc2ccc(F)cc2)C1 (stereo not drawn)	.	.	.	.	.	23
CC(C)(C)c1ccc(Oc2ccc(NC(=O)CCCC(=O)O)cn2)cc1	34	47*	16	26	37	2
Cc1cc(N/N=C/c2ccccc2Br)nc2ccccc12	42*	32	5	18	19	-1
O=C(Cn1ccc2ccccc2c1=O)NCCC(=O)Nc1cccc(Cl)c1	.	.	.	.	.	19
Cc1ccc2c(CN(C)Cc3ccc(Cl)cc3Cl)cc(=O)oc2c1	.	.	.	.	.	-22
C=CCn1c(=O)c2ccccc2n2c(SCC(=O)NC)nnc12	.	.	.	.	.	-1
COC(=O)Cc1c(C)nc2nc(-c3ccc(C)cc3)[nH]n2c1=O	6	40*	.	8	0	28
Nc1nnc(CCOc2ccc(Cl)cc2)s1	44*	21	6	16	24	8
CN(C)C(CNC1CC(C)(C)NC(C)(C)C1)c1cccc(F)c1 (stereo not drawn)	.	.	.	.	.	17
O=C(CSc1nc2[nH]ncc2c(=O)n1-c1ccc(Cl)c(Cl)c1)NCc1ccccc1Cl	1	3	24	-2	-14	-18
Cc1ccc(S(=O)(=O)N(Cc2ccccc2)c2ccccc2C(=O)NCc2ccco2)cc1	-3	47*	.	-7	-2	.
Cc1cc(OC(=O)c2ccccc2Br)c([N+](=O)[O-])c(=O)[nH]1	.	.	.	.	.	16
SMILES	hK5 inh	FXIIa inh 1536	Calb biofilm kill	FXIa inh	thrombin 1536	Lipid droplet
Cc1cc(=O)n(C(C)(C)C)c(=O)n1Cc1ccccc1	.	.	.	.	.	-13
CCN(CC)CCNC(=O)c1ccc(NC(=O)c2cccc(S(=O)(=O)Nc3ccc(C)cc3)c2)cc1	20	22	6	101*	15	0
O=C(Cn1nnc(-c2cccc(C(F)(F)F)c2)n1)N1CCOCC1	51*	17	.	23	33	.
O=C(O)COc1cccc2nsnc12	-3	14	.	4	1	.
Cc1ccc(Cl)cc1N1CCN(C(=O)CN2C(=O)c3cccc4cccc2c34)CC1	62*	7	.	4	24	-2
Cc1ccc(-n2nc3c(=O)n(C(C)C(=O)NCCCc4ccccc4)nc(C)c3c2C)cc1 (stereo not drawn)	.	.	.	.	.	43
